Reference: ChEMBL document CHEMBL4602706, “Natural Product Evodiamine with Borate Trigger Unit: Discovery of Potent Antitumor Agents against Colon Cancer” (ACS Med Chem Lett, 2020)
The source made the active and inactive calls. The rule behind the calls is not given here.

Assays:
A549 = test: Antiproliferative activity against human A549 cells incubated for 72 hrs by CCK8 assay; type: functional, cell-based
Procedure, shortened: (§1)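 HCT116, MCF-7 and A549 human cancer cell lines; antiproliferative activity read out by CCK8 assay. Evodiamine derivatives and camptothecin served as positive controls.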

[1] = biological target: T1, DNA topoisomerase 1 (Homo sapiens) (UniProt P11387); test: Inhibition of Top1 (unknown origin) at 500 uM using supercoiled pBR322 plasmid DNA as substrate incubated for 15 mins by PI staining based agarose gel electrophoresis analysis
T1 sequence (whole entry): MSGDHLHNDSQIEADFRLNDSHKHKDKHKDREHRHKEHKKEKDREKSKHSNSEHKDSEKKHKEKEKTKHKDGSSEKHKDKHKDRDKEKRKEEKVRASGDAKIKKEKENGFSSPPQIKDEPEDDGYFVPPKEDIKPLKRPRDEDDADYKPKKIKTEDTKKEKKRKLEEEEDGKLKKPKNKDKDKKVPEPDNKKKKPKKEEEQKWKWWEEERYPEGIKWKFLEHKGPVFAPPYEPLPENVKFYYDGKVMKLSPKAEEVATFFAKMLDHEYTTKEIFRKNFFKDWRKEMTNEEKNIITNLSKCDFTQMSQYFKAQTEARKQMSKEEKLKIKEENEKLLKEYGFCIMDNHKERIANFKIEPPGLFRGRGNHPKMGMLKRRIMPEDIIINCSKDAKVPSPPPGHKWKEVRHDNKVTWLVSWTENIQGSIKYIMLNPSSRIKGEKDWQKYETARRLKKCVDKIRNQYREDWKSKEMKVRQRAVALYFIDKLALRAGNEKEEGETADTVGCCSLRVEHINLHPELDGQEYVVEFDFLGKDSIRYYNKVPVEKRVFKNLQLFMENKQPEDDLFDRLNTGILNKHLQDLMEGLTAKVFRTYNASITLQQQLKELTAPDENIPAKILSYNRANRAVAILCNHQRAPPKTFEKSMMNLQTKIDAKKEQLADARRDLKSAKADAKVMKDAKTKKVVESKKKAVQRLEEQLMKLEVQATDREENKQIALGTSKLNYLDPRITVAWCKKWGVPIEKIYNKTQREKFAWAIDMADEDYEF
Procedure, shortened: (§2)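 Top1 inhibition tested at 500, 250 and 125 μM, and over 27.9 to 250 μM for selected compounds.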

[2] = biological target: T2, DNA topoisomerase II (Homo sapiens) (UniProt P11388+Q02880); test: Inhibition of Top2 (unknown origin) at 50 uM using supercoiled pBR322 plasmid DNA as substrate incubated for 30 mins by PI staining based agarose gel electrophoresis analysis; type: protein assay
HCT-116 [3] = test: Antiproliferative activity against human HCT116 cells incubated for 72 hrs by CCK8 assay; type: functional, cell-based; procedure, shortened: as §1
MCF7 = test: Antiproliferative activity against human MCF7 cells incubated for 72 hrs by CCK8 assay; type: functional, cell-based; procedure, shortened: as §1
[4] = biological target: T1, DNA topoisomerase 1 (Homo sapiens); test: Inhibition of Top1 (unknown origin) at 125 uM using supercoiled pBR322 plasmid DNA as substrate incubated for 15 mins by PI staining based agarose gel electrophoresis analysis; procedure, shortened: as §2
[5] = Inhibition of porcine brain tubulin polymerization measured at 1 min interval for 15 to 30 mins by spectrophotometric method; set-up: species or system Sus scrofa
[6] = biological target: T2, DNA topoisomerase II (Homo sapiens); test: Inhibition of Top2 (unknown origin) using supercoiled pBR322 plasmid as substrate incubated for 30 mins by PI staining based agarose gel electrophoresis analysis; type: protein assay
HCT-116 [7] = test: Induction of cell cycle arrest in human HCT116 cells assessed as accumulation at G2 phase at 0.05 uM incubated for 24 hrs by propidium iodide staining based flow cytometry (reference value: 18.51 to 20.82%); type: functional
[8] = Drug metabolism in human HCT116 cells assessed as 3-Fluoro-10-hydroxy-14-methyl-8,13,13b,14-tetrahydro-7H-indolo[2',3':3,4]pyrido[2,1-b]quinazolin-5-one release by measuring parent compound retention time incubated for 8 hrs by UPLC-QTOF/MS analysis; type: ADME, cell-based; conditions: hct-116, 8 h
Procedure, shortened: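 Compounds incubated with HCT116 cells; culture media analysed by HPLC after 8, 48 and 72 h. Relative release rate taken from relative peak areas; parent and product identified by retention time.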

HCT-116 [9] = test: Induction of cell cycle arrest in human HCT116 cells assessed as accumulation at S phase at 0.05 uM incubated for 24 hrs by propidium iodide staining based flow cytometry (reference value: 30.31 to 40.69%); type: functional
HCT-116 [10] = test: Induction of cell cycle arrest in human HCT116 cells assessed as accumulation at G1 phase at 0.2 uM incubated for 24 hrs by propidium iodide staining based flow cytometry (reference value: 38.49 to 51.18%); type: functional
HCT-116 [11] = test: Induction of cell cycle arrest in human HCT116 cells assessed as accumulation at G1 phase at 0.4 uM incubated for 24 hrs by propidium iodide staining based flow cytometry (reference value: 38.49 to 51.18%); type: functional
[12] = Drug metabolism in PBS buffer assessed as H2O2-mediated 3-Fluoro-10-hydroxy-14-methyl-8,13,13b,14-tetrahydro-7H-indolo[2',3':3,4]pyrido[2,1-b]quinazolin-5-one release rate at pH 7.4 incubated for 8 hrs in presence of 0.05 mM H2O2 by HPLC analysis; type: physicochemical; conditions: pH 7.4, 8 h
Procedure, shortened: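 Release of the parent compound after treatment with H2O2 at varied concentrations, including 0.05 mM, in PBS pH 7.4. Analysed by HPLC.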

HCT-116 [13] = test: Induction of cell cycle arrest in human HCT116 cells assessed as accumulation at G2 phase at 0.2 uM incubated for 24 hrs by propidium iodide staining based flow cytometry (reference value: 18.51 to 20.82%); type: functional
HCT-116 [14] = test: Induction of cell cycle arrest in human HCT116 cells assessed as accumulation at G1 phase at 0.05 uM incubated for 24 hrs by propidium iodide staining based flow cytometry (reference value: 38.49 to 51.18%); type: functional
[15] = Drug metabolism in human HCT116 cells assessed as 3-Fluoro-10-hydroxy-14-methyl-8,13,13b,14-tetrahydro-7H-indolo[2',3':3,4]pyrido[2,1-b]quinazolin-5-one release at 0.2 mM by UPLC-QTOF/MS analysis relative to control; type: ADME, cell-based; conditions: hct-116, 200 µM, TDE = time-dependent effect
HCT-116 [16] = test: Induction of cell cycle arrest in human HCT116 cells assessed as accumulation at S phase at 0.4 uM incubated for 24 hrs by propidium iodide staining based flow cytometry (reference value: 30.31 to 40.69%); type: functional
[17] = Metabolic stability in mouse liver microsomes assessed as half life at 1 uM preincubated with compound followed by NADPH addition measured upto 45 mins by LC-MS/MS analysis; type: ADME, Microsome
Procedure, shortened: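 In vitro stability in liver microsomes; terminal half-life determined.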

HCT-116 [18] = test: Induction of cell cycle arrest in human HCT116 cells assessed as accumulation at S phase at 0.2 uM incubated for 24 hrs by propidium iodide staining based flow cytometry (reference value: 30.31 to 40.69%); type: functional
HCT-116 [19] = test: Induction of apoptosis in human HCT116 cells assessed as apoptotic cells at 0.2 uM incubated for 48 hrs by AnnexinV-FITC/PI staining based flow cytometric analysis (reference value: 6.25 to 8.23%); type: functional
Procedure, shortened: (§3)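 HCT116 cells exposed to 0.05, 0.2 or 0.4 μM for 48 h. Apoptotic cells quantified by flow cytometry, n = 3.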

HCT-116 [20] = test: Induction of apoptosis in human HCT116 cells assessed as apoptotic cells at 0.4 uM incubated for 48 hrs by AnnexinV-FITC/PI staining based flow cytometric analysis (reference value: 6.25 to 8.23%); type: functional; procedure, shortened: as §3
[21] = biological target: T1, DNA topoisomerase 1 (Homo sapiens); test: Inhibition of Top1 (unknown origin) at 83.3 uM using supercoiled pBR322 plasmid DNA as substrate incubated for 15 mins by PI staining based agarose gel electrophoresis analysis
HCT-116 [22] = test: Induction of apoptosis in human HCT116 cells incubated for 48 hrs by AnnexinV-FITC/PI staining based flow cytometric analysis; type: functional, cell-based
HCT-116 [23] = test: Induction of cell cycle arrest in human HCT116 cells assessed as accumulation at G2 phase at 0.4 uM incubated for 24 hrs by propidium iodide staining based flow cytometry (reference value: 18.51 to 20.82%); type: functional
HCT-116 [24] = test: Induction of apoptosis in human HCT116 cells assessed as apoptotic cells at 0.05 uM incubated for 48 hrs by AnnexinV-FITC/PI staining based flow cytometric analysis (reference value: 6.25 to 8.23%); type: functional; procedure, shortened: as §3
[25] = Homo sapiens, A549, 72 h, read-out: IC50
[26] = Homo sapiens, HCT-116, 72 h, read-out: IC50
[27] = Homo sapiens, MCF7, 72 h, read-out: IC50

Row | SMILES | IC50 (A549; [25]) [nM] | inhibition [1] | inhibition [2] | IC50 (HCT-116 [3]; [26]) [nM] | IC50 (MCF7; [27]) [nM] | inhibition [4] | other results
1 | CN1c2ccccc2C(=O)N2CCc3c([nH]c4ccc(OC(=O)OCc5ccc(B6OC(C)(C)C(C)(C)O6)cc5)cc34)C21 (centres undefined) | 100 | Active | Active | 65 | 86 | Active | 
2 | CC(=O)Oc1ccc(CCl)cc1 |  |  |  |  |  |  | IC50 (A549; a549): Not Active; IC50 (HCT-116 [3]; hct-116): Not Active; IC50 (MCF7; mcf7): Not Active
3 | CN1c2ccccc2C(=O)N2CCc3c([nH]c4ccc(OC(=O)OCc5ccc(B(O)O)cc5)cc34)C21 (centres undefined) | 130 | Active | Active | 52 | 140 | Active | IC50 [5]: 25700 nM
4 | CN1c2ccc(F)cc2C(=O)N2CCc3c([nH]c4ccc(B(O)O)cc34)C21 (centres undefined) | 40 | Active |  | 63 | 94 |  | 
5 | CN1c2ccc(F)cc2C(=O)N2CCc3c([nH]c4ccc(OCc5ccc(B(O)O)cc5)cc34)C21 (centres undefined) | 73 | Active |  | 83 | 59 | Active | inhibition [6]: Active
6 | CN1c2ccccc2C(=O)N2CCc3c([nH]c4ccc(OCc5ccc(B6OC(C)(C)C(C)(C)O6)cc5)cc34)C21 (centres undefined) | 390 |  |  | 100 | 160 |  | 
7 | CN1c2ccc(F)cc2C(=O)N2CCc3c([nH]c4ccc(OC(=O)OCc5ccc(B(O)O)cc5)cc34)C21 (centres undefined) | 44 | Active | Active | 41 | 32 | Active | Activity (HCT-116 [7]): 29.47%; Retention_time [8]: 8.6 min; Activity (HCT-116 [9]): 56.44%; Activity (HCT-116 [10]): 7.6%; Activity (HCT-116 [11]): 5.41%; Drug metabolism [12]: Dose-dependent effect; Activity (HCT-116 [13]): 43.45%; Activity (HCT-116 [14]): 14.09%; Drug metabolism [15]: Tde; Activity (HCT-116 [16]): 43.36%; inhibition [6]: Active; half-life at 1 µM [17]: 44.4 s; Activity (HCT-116 [18]): 48.96%; Activity (HCT-116 [19]): 54.28%; Activity (HCT-116 [20]): 64.47%; inhibition [21]: Active; Activity (HCT-116 [22]): Dose-dependent effect; Activity (HCT-116 [23]): 51.23%; Activity (HCT-116 [24]): 44.4%
8 | CN1c2ccc(F)cc2C(=O)N2CCc3c([nH]c4ccc(B5OC(C)(C)C(C)(C)O5)cc34)C21 (centres undefined) | 110 |  |  | 170 | 960 |  | 
9 | CC[C@@]1(O)C(=O)OCc2c1cc1n(c2=O)Cc2cc3ccccc3nc2-1 [CAMPTOTHECIN] | 39 |  |  | 9 | 84 |  | 
10 | CN1c2ccccc2C(=O)N2CCc3c([nH]c4ccc(O)cc34)C21 (centres undefined) | 84 | Active |  | 55 | 270 |  | 
